Assay results: ChEMBL document CHEMBL1145945, “Synthesis and biological evaluation of iodinated and fluorinated 9-(2-hydroxypropyl) and 9-(2-hydroxyethoxy)methyl purine nucleoside analogues” (J Med Chem, 2003)

Experiments:
CCRF-CEM = test: Inhibitory concentration required to inhibit human T-lymphocyte (CEM) cell line by 50%; assay type: functional, cell-based
FM3A = test: Inhibitory concentration required to inhibit mammary carcinoma (FM3A) cell line by 50%; assay type: functional, cell-based; conditions: Mus musculus
HBL = test: Inhibitory concentration required to inhibit melanoma (HBL) cells by 50%; assay type: functional, cell-based; conditions: Homo sapiens
Outline: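 Monolayer culture in D-MEM or RPMI 1640 plus 10% FBS, 37 °C, 5% CO2. MTT assay at 570 nm, expressed as % growth. IC50 graphically fitted by hand; four parallel samples, three experiments.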

HT-29 = test: Inhibitory concentration required to inhibit human colon carcinoma (HT-29) cells by 50%; assay type: functional, cell-based
Outline: (§1)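 Monolayer cells in D-MEM or RPMI 1640 with 10% FBS, 37 °C, 5% CO2, seeded at 3 × 10⁴/mL. MTT read-out at 570 nm as % growth. IC50 by manual graphical fitting; mean ± SD, four parallel samples, three experiments.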

HeLa = test: Inhibitory concentration required to inhibit cervical carcinoma (HeLa) cells by 50%; assay type: functional, cell-based; conditions: Homo sapiens; outline: as §1
HEp-2 = test: Inhibitory concentration required to inhibit laryngeal carcinoma (Hep2) cells by 50%; assay type: functional, cell-based; conditions: Homo sapiens; outline: as §1
L1210 = test: Inhibitory concentration required to inhibit murine leukemia (L1210) cell line by 50%; assay type: functional, cell-based; conditions: Mus musculus
[1] = Inhibitory concentration required to inhibit pancreatic carcinoma (MiaPaCa2) cells by 50%; assay type: functional, Homo sapiens; outline: as §1
MOLT-4 = test: Inhibitory concentration required to inhibit human T-lymphocyte (Molt4/C8) cell line by 50%; assay type: functional, cell-based
SW-620 = test: Inhibitory concentration required to inhibit human colon carcinoma (SW620) cells by 50%; assay type: functional, cell-based
Outline: (§2)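 Cells grown as monolayers in D-MEM or RPMI 1640 with 10% FBS at 37 °C, 5% CO2, plated at 5 × 10⁴/mL. Viable cells by MTT absorbance at 570 nm. IC50 from manual graphical fit; mean ± SD of four parallel samples in three experiments.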

WI-38 = test: Inhibitory concentration required to inhibit diploid fibroblasts (WI38) by 50%; assay type: functional, cell-based; conditions: Homo sapiens; outline: as §2
FM3A (Mus musculus) = test: Inhibitory concentration required to inhibit mammary carcinoma (FM3A) cell line by 50%

Row | Structure (SMILES) | IC50 (CCRF-CEM) [µM] | IC50 (FM3A) [µM] | IC50 (HBL) [µM] | IC50 (HT-29) [µM] | IC50 (HeLa) [µM] | IC50 (HEp-2) [µM] | IC50 (L1210) [µM] | IC50 [1] [µM] | IC50 (MOLT-4) [µM] | IC50 (SW-620) [µM] | IC50 (FM3A (Mus musculus)) [µM] | IC50 (WI-38) [µM]
1 | CC(=O)OC(C)Cn1cnc2c(Cl)nc(I)nc21 (stereo not given) | 15.9 | 47 | 5.25 | 6.42 | 5.13 | 6.31 | 13 | 14.5 | 12.3 | 3.55 | – | 14.1
2 | OCCOCn1cnc2c(S)nc(F)nc21 | 117 | 155 | > 500 | > 500 | > 500 | > 500 | 170 | > 500 | 164 | > 500 | – | > 500
3 | CC(=O)OC(C)Cn1cnc2c(N)nc(I)nc21 (stereo not given) | 381 | 462 | > 500 | > 500 | > 500 | > 500 | 421 | > 500 | 436 | > 500 | – | > 500
4 | CC(O)Cn1cnc2c(N)nc(I)nc21 (stereo not given) | 465 | 452 | > 500 | > 500 | > 500 | > 500 | 490 | > 500 | > 500 | > 500 | – | > 500
5 | Nc1nc(I)nc2c1ncn2COCCO | > 500 | > 500 | > 500 | > 500 | > 500 | > 500 | > 500 | > 500 | > 500 | > 500 | – | > 500
6 | CC(=O)OC(C)Cn1cnc2c(Cl)nc(N)nc21 (stereo not given) | > 500 | > 500 | > 500 | > 500 | > 500 | > 500 | > 500 | > 500 | > 500 | > 500 | – | > 500
7 | CC(=O)OC(C)Cn1cnc2c(S)nc(N)nc21 (stereo not given) | 381 | 366 | 630 | > 500 | 89 | 10 | 128 | 25 | 370 | 0.16 | – | 0.4
8 | CC(=O)OCCOCn1cnc2c(S)nc(F)nc21 | 37 | 136 | > 500 | > 500 | > 500 | > 500 | 40 | > 500 | 35 | > 500 | – | > 500
9 | CC(=O)OC(C)Cn1cnc2c(Cl)nc(F)nc21 (stereo not given) | 44 | 93 | 44.7 | 75.9 | 50 | 10 | 37 | 93.3 | 41 | 8.9 | – | 100

Further lines, with some results ahead:

Row | IC50 (CCRF-CEM) [µM] | IC50 (FM3A) [µM] | IC50 (HBL) [µM] | IC50 (HT-29) [µM] | IC50 (HeLa) [µM] | IC50 (HEp-2) [µM] | IC50 (L1210) [µM] | IC50 [1] [µM] | IC50 (MOLT-4) [µM] | IC50 (SW-620) [µM] | IC50 (FM3A (Mus musculus)) [µM] | Structure (SMILES) | IC50 (WI-38) [µM]
10 | > 500 | 479 | > 500 | > 500 | > 500 | > 500 | > 500 | > 500 | > 500 | > 500 | – | CC(O)Cn1cnc2c(Cl)nc(I)nc21 (stereo not given) | > 500
11 | > 500 | 368 | > 500 | > 500 | > 500 | 200 | 226 | > 500 | > 500 | > 500 | – | CC(=O)OC(C)Cn1cnc2c(S)nc(F)nc21 (stereo not given) | > 500
12 | 7.5 | 2 | 15.8 | > 500 | 5 | 4.9 | 3.2 | > 500 | 8.9 | 4.2 | – | CC(=O)OCCOCn1cnc2c(S)nc(N)nc21 | > 500
13 | > 500 | > 500 | > 500 | > 500 | > 500 | > 500 | > 500 | > 500 | > 500 | > 500 | – | COc1nc(I)nc2c1ncn2COCCO | > 500
14 | > 500 | – | 25 | > 500 | 63 | – | > 500 | > 500 | > 500 | > 500 | > 500 | CC(O)Cn1cnc2c(F)nc(N)nc21 (stereo not given) | > 500
15 | > 500 | > 500 | > 500 | > 500 | > 500 | > 500 | > 500 | > 500 | > 500 | > 500 | – | CC(O)Cn1cnc2c(S)nc(F)nc21 (stereo not given) | > 500
16 | 11 | 34 | 19.9 | > 500 | 398 | 56.2 | 8.6 | > 500 | 9.4 | 15.8 | – | CC(=O)OCCOCn1cnc2c(Cl)nc(I)nc21 | 63.1
